Values after ≈ are worked out from the molar mass of the structure shown.
Legend:
[1] = Ratio of fAUC to MIC in community-acquired methicillin-resistant Staphylococcus aureus 144-infected BALB/c mouse at bacteriostatic concentration; format: functional
Summary of the method: (§1)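 Neutropenic BALB/c mice (cyclophosphamide 250 and 100 mg/kg i.p., 4 and 1 days before infection) were infected by oral inhalation of 0.05 ml inoculum in 3% mucin under isoflurane. Subcutaneous tigecycline (1.56–150 mg/kg/day, single or 2–3 divided doses, saline vehicle) was started 6 h post-infection. At 24 h lungs were homogenized and plated; change in log10 CFU was taken versus 0-h controls.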

[2] = Protein binding in Staphylococcus aureus-infected BALB/c mouse serum at 6.25 mg/kg, sc administered as single dose; format: ADME, organism-based; parameters: dose 6.25 mg/kg, route subcutaneous; details: read-out: PB (converted)
Summary of the method: (§2)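 Ultrafiltration was run in triplicate with 30,000-MW cutoff devices. Drug was diluted into fresh mouse serum to final 1.5, 3, 6 and 15 μg/ml, held at 37°C for 10 min with shaking, and centrifuged at 1,000 × g for 45 min at 10°C. Binding was calculated as (S − SUF)/S × 100 for each concentration, each matched to a dose by its peak serum level.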

Mus musculus [3] = test: Volume of distribution in BALB/c mouse infected with Staphylococcus aureus at 25 mg/kg, sc administered as single dose; format: ADME, organism-based; parameters: dose 25 mg/kg, route subcutaneous; details: in vivo
Summary of the method: (§3)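 Neutropenic BALB/c mice (cyclophosphamide ip 250 and 100 mg/kg, days −4 and −1) with S. aureus pneumonia from oral instillation of 0.05 ml of a 3% mucin suspension received a single 0.2-ml sc dose in normal saline. Serum was taken at 0.25, 0.5, 1, 1.5, 2, 4, 6 and 8 h, six mice per time point. Drug was measured by validated HPLC.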

[4] = Tmax in BALB/c mouse infected with Staphylococcus aureus at 12.5 mg/kg, sc administered as single dose; format: ADME, organism-based; parameters: dose 12.5 mg/kg, route subcutaneous; details: in vivo; summary of the method: as §3
[5] = AUC (0 to 8 hrs) in Staphylococcus aureus-infected BALB/c mouse epithelial lining fluid at 12.5 mg/kg, sc administered as single dose; format: ADME, organism-based; parameters: time < 8 hr, dose 12.5 mg/kg, route subcutaneous
Summary of the method: (§4)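 Infected neutropenic BALB/c mice received a single sc dose in saline. Normal-saline bronchoalveolar lavage was done at 0.25, 1, 4 and 8 h, six mice per time. HPLC drug levels in lavage were converted to epithelial lining fluid concentrations with the serum/BAL urea ratio. AUC0-8 was calculated by the trapezoidal rule, and ELF drug was taken as free drug.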

[6] = Cmax in BALB/c mouse infected with Staphylococcus aureus at 12.5 mg/kg, sc administered as single dose; format: ADME, organism-based; parameters: dose 12.5 mg/kg, route subcutaneous; details: in vivo; summary of the method: as §3
[7] = AUC (0 to 24 hrs) in BALB/c mouse infected with Staphylococcus aureus at 12.5 mg/kg, sc administered as single dose; format: ADME, organism-based; parameters: time < 24 hr, dose 12.5 mg/kg, route subcutaneous; details: plasma; summary of the method: as §3
[8] = Half life in BALB/c mouse infected with Staphylococcus aureus at 6.25 mg/kg, sc administered as single dose; format: ADME, organism-based; parameters: dose 6.25 mg/kg, route subcutaneous; details: in vivo; summary of the method: as §3
[9] = Ratio of fAUC to MIC in community-acquired methicillin-resistant Staphylococcus aureus 144-infected BALB/c mouse at […] maximal effective concentration; format: functional; summary of the method: as §1
[10] = Tmax in BALB/c mouse infected with Staphylococcus aureus at 6.25 mg/kg, sc administered as single dose; format: ADME, organism-based; parameters: dose 6.25 mg/kg, route subcutaneous; details: in vivo; summary of the method: as §3
[11] = Protein binding in Staphylococcus aureus-infected BALB/c mouse serum at 12.5 mg/kg, sc administered as single dose; format: ADME, organism-based; parameters: dose 12.5 mg/kg, route subcutaneous; details: read-out: PB (converted); summary of the method: as §2
Mus musculus [12] = test: Volume of distribution in BALB/c mouse infected with Staphylococcus aureus at 6.25 mg/kg, sc administered as single dose; format: ADME, organism-based; parameters: dose 6.25 mg/kg, route subcutaneous; details: in vivo; summary of the method: as §3
[13] = Ratio of fAUC to MIC in hospital-acquired methicillin-resistant Staphylococcus aureus 152-infected BALB/c mouse at […] maximal effective concentration; format: functional; summary of the method: as §1
[14] = Protein binding in Staphylococcus aureus-infected BALB/c mouse serum at 25 mg/kg, sc administered as single dose; format: ADME, organism-based; parameters: dose 25 mg/kg, route subcutaneous; details: read-out: PB (converted); summary of the method: as §2
[15] = Ratio of fAUC to MIC in hospital-acquired methicillin-resistant Staphylococcus aureus 56-infected BALB/c mouse at bacteriostatic concentration; format: functional; summary of the method: as §1
Staphylococcus aureus [16] = test: Antibacterial activity against hospital-acquired methicillin-resistant Staphylococcus aureus 56 by microdilution method; format: functional
Summary of the method: (§5)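 Tigecycline MIC measured in triplicate by broth microdilution following CLSI guidelines. Isolates were stored at −80°C in skim milk and subcultured twice on blood agar before testing.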

[17] = AUC (0 to 8 hrs) in Staphylococcus aureus-infected BALB/c mouse epithelial lining fluid at 50 mg/kg, sc administered as single dose; format: ADME, organism-based; parameters: time < 8 hr, dose 50 mg/kg, route subcutaneous; summary of the method: as §4
[18] = Protein binding in Staphylococcus aureus-infected BALB/c mouse serum at 50 mg/kg, sc administered as single dose; format: ADME, organism-based; parameters: dose 50 mg/kg, route subcutaneous; details: read-out: PB (converted); summary of the method: as §2
[19] = Half life in BALB/c mouse infected with Staphylococcus aureus at 25 mg/kg, sc administered as single dose; format: ADME, organism-based; parameters: dose 25 mg/kg, route subcutaneous; details: in vivo; summary of the method: as §3
[20] = AUC (0 to 8 hrs) in Staphylococcus aureus-infected BALB/c mouse epithelial lining fluid at 25 mg/kg, sc administered as single dose; format: ADME, organism-based; parameters: time < 8 hr, dose 25 mg/kg, route subcutaneous; summary of the method: as §4
[21] = AUC (0 to 24 hrs) in BALB/c mouse infected with Staphylococcus aureus at 50 mg/kg, sc administered as single dose; format: ADME, organism-based; parameters: time < 24 hr, dose 50 mg/kg, route subcutaneous; details: plasma; summary of the method: as §3
Mus musculus [22] = test: Volume of distribution in BALB/c mouse infected with Staphylococcus aureus at 12.5 mg/kg, sc administered as single dose; format: ADME, organism-based; parameters: dose 12.5 mg/kg, route subcutaneous; details: in vivo; summary of the method: as §3
Mus musculus [23] = test: Volume of distribution in BALB/c mouse infected with Staphylococcus aureus at 50 mg/kg, sc administered as single dose; format: ADME, organism-based; parameters: dose 50 mg/kg, route subcutaneous; details: in vivo; summary of the method: as §3
[24] = AUC (0 to 24 hrs) in BALB/c mouse infected with Staphylococcus aureus at 6.25 mg/kg, sc administered as single dose; format: ADME, organism-based; parameters: time < 24 hr, dose 6.25 mg/kg, route subcutaneous; details: plasma; summary of the method: as §3
[25] = Ratio of fAUC to MIC in community-acquired methicillin-resistant Staphylococcus aureus 156-infected BALB/c mouse at 80% maximal effective concentration; format: functional; summary of the method: as §1
[26] = Cmax in BALB/c mouse infected with Staphylococcus aureus at 50 mg/kg, sc administered as single dose; format: ADME, organism-based; parameters: dose 50 mg/kg, route subcutaneous; details: in vivo; summary of the method: as §3
Staphylococcus aureus [27] = test: Antibacterial activity against hospital-acquired methicillin-resistant Staphylococcus aureus 152 by microdilution method; format: functional; summary of the method: as §5

## CN(C)c1cc(NC(=O)CNC(C)(C)C)c(O)c2c1C[C@H]1C[C@H]3[C@H](N(C)C)C(O)=C(C(N)=O)C(=O)[C@@]3(O)C(O)=C1C2=O [TIGECYCLINE]
[1]
  fAUC/MIC: 2.17
[2]
  fraction unbound: 0.15
Mus musculus [3]
  Vd: 2.77 L/kg
[4]
  Tmax: 0.27 h
[5]
  AUC(0-t) at 8 h: 11000 ng·h/mL
[6]
  Cmax: 3090 ng/mL
[7]
  AUC(0-t) at 24 h: 16500 ng·h/mL
[8]
  half-life: 12.4 h
[9]
  fAUC/MIC: 2.29
[10]
  Tmax: 0.34 h
[11]
  fraction unbound: 0.128
Mus musculus [12]
  Vd: 3.44 L/kg
[13]
  fAUC/MIC: 1.43
[14]
  fraction unbound: 0.063
[15]
  fAUC/MIC: 0.43
Staphylococcus aureus [16]
  MIC: 0.5 µg/mL (≈ 0.854 µM)
[17]
  AUC(0-t) at 8 h: 41900 ng·h/mL
[18]
  fraction unbound: 0.041
[19]
  half-life: 12.4 h
[20]
  AUC(0-t) at 8 h: 20400 ng·h/mL
[21]
  AUC(0-t) at 24 h: 72500 ng·h/mL
Mus musculus [22]
  Vd: 3.62 L/kg
Mus musculus [23]
  Vd: 2.62 L/kg
[24]
  AUC(0-t) at 24 h: 9980 ng·h/mL
[25]
  fAUC/MIC: 5.22
[26]
  Cmax: 15800 ng/mL
Staphylococcus aureus [27]
  MIC: 0.25 µg/mL (≈ 0.427 µM)
